From ChEMBL document CHEMBL1122091, “Synthesis of pyridazine analogues of the naturally occurring nucleosides cytidine, uridine, deoxycytidine, and deoxyuridine” (1982)
Activity calls are given as the source filed them. The rule behind the calls is not given here.

Experiments:
L1210 [1] = experiment: In vitro inhibitory activity against growth of L1210 mouse leukemia cells at 10E-4 M concentration; IA means Inactive; type: functional, cell-based
How it was run: (§1)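 L1210 mouse leukemia cells grown in static suspension culture in Fischer's medium for leukemic cells of mice; growth rate over a 3-day period measured with test compound present continuously.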

L1210 [2] = experiment: In vivo percent increase in life span (%ILS) of mice bearing L1210 leukemia at a dose of 400 mg/kg; type: functional, Mus musculus; settings: for ILS at 400 mg/kg: Mus musculus, L1210, dose 400 mg/kg
How it was run: (§2)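 Run by the NCI Division of Cancer Treatment, which supplied the data, using standard National Cancer Institute protocols for mouse L1210 leukemia.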

L1210 [3] = experiment: In vitro inhibitory activity against growth of L1210 mouse leukemia cells at 10E-4 M concentration; type: functional; settings: read-out: ID50 (the source's name); how it was run: as §1
L1210 [4] = experiment: In vivo percent increase in life span (%ILS) of mice bearing L1210 leukemia at a dose of 200 mg/kg; type: functional; settings: Mus musculus; how it was run: as §2

Row | SMILES | ID50 (L1210 [1]) | ILS at 400 mg/kg (L1210 [2]) [%] | IC50 (L1210 [3]) [µM] | ILS at 200 mg/kg (L1210 [4]) [%] | ILS (L1210 [2]; dose 400 mg/kg) [%]
1 | COc1cnn(C2O[C@H](CO)[C@@H](O)[C@H]2O)c(=O)c1 (stereo partly drawn) | inactive | < 25 |  |  | 
2 | CC(=O)OC[C@H]1O[C@@H](N2N=CC(=O)CC2=O)[C@H](OC(C)=O)[C@@H]1OC(C)=O | inactive | < 25 |  |  | 
3 | COc1cnn([C@H]2C[C@H](O)[C@@H](CO)O2)c(=O)c1Cl | inactive | < 25 |  |  | 
4 | COc1cnn([C@H]2C[C@H](O)[C@@H](CO)O2)c(=O)c1 | inactive | < 25 |  |  | 
5 | O=C(OC[C@H]1O[C@@H](n2ncc(Cl)c(Cl)c2=O)[C@H](OC(=O)c2ccccc2)[C@@H]1OC(=O)c1ccccc1)c1ccccc1 | inactive | < 25 |  |  | 
6 | CN(C)c1cnn(C2O[C@H](CO)[C@@H](O)[C@H]2O)c(=O)c1N(C)C (stereo partly drawn) | inactive | < 25 |  |  | 
7 | Oc1nncc(Cl)c1Cl | inactive | > 25 |  |  | 
8 | O=C1C=NN(C2O[C@H](CO)[C@@H](O)[C@H]2O)C(=O)C1 (stereo partly drawn) | inactive | < 25 |  |  | 
9 | Nc1cnn([C@H]2C[C@H](O)[C@@H](CO)O2)c(=O)c1 | inactive | < 25 |  |  | 
10 | CNc1cnn(C2O[C@H](CO)[C@@H](O)[C@H]2O)c(=O)c1 (stereo partly drawn) | inactive | < 25 |  |  | 
11 | CC1(C)O[C@@H]2[C@H](O1)[C@@H](CO)O[C@H]2n1ncc(N)c(Cl)c1=O | inactive | < 25 |  |  | 
12 | O=c1ccn([C@@H]2O[C@H](CO)[C@@H](O)[C@H]2O)c(=O)[nH]1 [URIDINE] | inactive | < 25 |  |  | 
13 | COc1cnn(C2O[C@H](CO)[C@@H](O)[C@H]2O)c(=O)c1Cl (stereo partly drawn) | inactive | < 25 |  |  | 
14 | O=c1cccnn1C1O[C@H](CO)[C@@H](O)[C@H]1O (stereo partly drawn) | inactive | < 25 |  |  | 
15 | O=c1cc(O)cnn1[C@@H]1O[C@H](CO)[C@@H](O)[C@H]1O (stereo in doubt; 15) |  | 32 | 70 | 32 | 
16 | Nc1cnn(C2O[C@H](CO)[C@@H](O)[C@H]2O)c(=O)c1 (stereo partly drawn) | inactive | < 25 |  |  | 
17 | CN(C)c1cnn(C2O[C@H](CO)[C@@H](O)[C@H]2O)c(=O)c1 (stereo partly drawn) | inactive | < 25 |  |  | 
18 | CN(C)c1cnn(C2O[C@H](CO)[C@@H](O)[C@H]2O)c(=O)c1Cl (stereo partly drawn) | inactive | < 25 |  |  | 
19 | Nc1cnn(C2O[C@H](CO)[C@@H](O)[C@H]2O)c(=O)c1Cl (stereo partly drawn) | inactive | < 25 |  |  | 
20 | O=C1C=NN([C@H]2C[C@H](O)[C@@H](CO)O2)C(=O)C1 | inactive | < 25 |  |  | 
21 | O=c1c(SCc2ccccc2)c(SCc2ccccc2)cnn1C1O[C@H](CO)[C@@H](O)[C@H]1O (stereo partly drawn) | inactive | < 25 |  |  | 
22 | Nc1cnn([C@H]2C[C@H](O)[C@@H](CO)O2)c(=O)c1Cl | inactive | < 25 |  |  | 
23 | O=c1cnn([C@@H]2O[C@H](CO)[C@@H](O)[C@H]2O)c(=O)[nH]1 [6-AZAURIDINE] | inactive | < 25 |  |  | 
24 | CNc1cnn(C2O[C@H](CO)[C@@H](O)[C@H]2O)c(=O)c1Cl (stereo partly drawn) | inactive | < 25 |  |  | 
25 | O=C(OC[C@H]1O[C@@H](n2ncccc2=O)[C@H](OC(=O)c2ccccc2)[C@@H]1OC(=O)c1ccccc1)c1ccccc1 | inactive | < 25 |  |  | 
26 | CC(=O)OC[C@H]1O[C@@H](n2ncc(N)cc2=O)[C@H](OC(C)=O)[C@@H]1OC(C)=O | inactive | < 25 |  |  | 
27 | O=c1cc(O)cnn1[C@@H]1O[C@H](CO)[C@@H](O)[C@H]1O (stereo in doubt; 17) |  |  |  |  | >25
28 | C[Si](C)(C)Oc1nncc(Cl)c1Cl | inactive | < 25 |  |  | 
29 | CSc1cnn(C2O[C@H](CO)[C@@H](O)[C@H]2O)c(=O)c1SC (stereo partly drawn) | inactive | < 25 |  |  | 
